According to ChEMBL document CHEMBL1155222, “Synthesis and anticancer activity of N-bis(trifluoromethyl)alkyl-N'-thiazolyl and N-bis(trifluoromethyl)alkyl-N'-benzothiazolyl ureas” (2009):
Activity calls are given as the source filed them.

Experiments:
Type in all cases: functional
NCI-H460 [1] = test: Anticancer activity against human NCI-H460 cells assessed as cell growth at 100 uM after 48 hrs by Alamar blue assay relative to control; conditions: NCI-H460, 48 h, read-out: Activity
How it was run: (§1)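 NCI one-dose pre-test on MCF7, NCI-H460 and SF-268. Cells were inoculated and preincubated, then exposed to a single 10^-4 M concentration for 48 h. End-point was alamar blue. Results are percent growth versus untreated control cells, with negative values indicating cell kill.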

MCF7 [2] = test: Anticancer activity against human MCF7 cells assessed as cell growth at 100 uM after 48 hrs by Alamar blue assay relative to control; conditions: MCF7, 48 h, read-out: Activity; how it was run: as §1
SF-268 [3] = test: Anticancer activity against human SF268 cells assessed as cell growth at 100 uM after 48 hrs by Alamar blue assay relative to control; conditions: SF-268, 48 h, read-out: Activity; how it was run: as §1
CCRF-CEM = test: Anticancer activity against human CCRF-CEM cells after 48 hrs by sulforhodamine B assay
How it was run: (§2)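 NCI 60-cell-line screen. Cells grown in RPMI 1640 with 5% FBS and 2 mM L-glutamine, plated at 5000–40,000 cells/well, and preincubated 24 h at 37 °C under 5% CO2. Compounds were taken from DMSO stocks and tested at five final concentrations, 10^-4 to 10^-8 M, for 48 h. Cells were TCA-fixed, stained with 0.4% SRB, and read at 515 nm. GI50, TGI and LC50 were derived as log molar values.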

HL-60(TB) = test: Anticancer activity against human HL-60(TB) cells after 48 hrs by sulforhodamine B assay
How it was run: (§3)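 NCI 60-cell-line screen. Cells were grown in RPMI 1640 with 5% FBS and 2 mM L-glutamine, seeded at 5000–40,000 cells/well and preincubated 24 h at 37 °C, 5% CO2. Compounds in DMSO were diluted in medium with gentamicin and tested at five concentrations (10^-4 to 10^-8 M) for 48 h. Cells were then fixed with TCA, stained with SRB and read at 515 nm.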

K562 = test: Anticancer activity against human K562 cells after 48 hrs by sulforhodamine B assay; how it was run: as §2
MOLT-4 = test: Anticancer activity against human MOLT4 cells after 48 hrs by sulforhodamine B assay; how it was run: as §2
RPMI8266 = test: Anticancer activity against human RPMI8266 cells after 48 hrs by sulforhodamine B assay; how it was run: as §2
SR = test: Anticancer activity against human SR cells after 48 hrs by sulforhodamine B assay
How it was run: (§4)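 NCI 60-cell-line panel; cells grown in RPMI 1640 with 5% FBS and 2 mM L-glutamine, plated at 5000–40,000 cells/well and preincubated 24 h at 37 °C, 5% CO2. Compounds came from DMSO stocks diluted in medium with gentamicin and were tested at five final concentrations, 10^-4 to 10^-8 M, for 48 h. Cells were fixed with TCA, stained with SRB and read at 515 nm. GI50, TGI and LC50 were derived as log molar values.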

A549 = test: Anticancer activity against human A549 cells after 48 hrs by sulforhodamine B assay; how it was run: as §2
EKVX = test: Anticancer activity against human EKVX cells after 48 hrs by sulforhodamine B assay; how it was run: as §2
HOP-62 = test: Anticancer activity against human HOP62 cells after 48 hrs by sulforhodamine B assay; how it was run: as §2
HOP-92 = test: Anticancer activity against human HOP92 cells after 48 hrs by sulforhodamine B assay; how it was run: as §2
NCI-H226 = test: Anticancer activity against human NCI-H226 cells after 48 hrs by sulforhodamine B assay; how it was run: as §2
NCI-H322M = test: Anticancer activity against human NCI-H322M cells after 48 hrs by sulforhodamine B assay; how it was run: as §2
NCI-H460 [4] = test: Anticancer activity against human NCI-H460 cells after 48 hrs by sulforhodamine B assay; how it was run: as §2
NCI-H522 = test: Anticancer activity against human NCI-H522 cells after 48 hrs by sulforhodamine B assay; how it was run: as §2
NCI-H23 = test: Anticancer activity against human NCI-H23 cells after 48 hrs by sulforhodamine B assay; how it was run: as §3
COLO 205 = test: Anticancer activity against human COLO205 cells after 48 hrs by sulforhodamine B assay; how it was run: as §2
HCC 2998 = test: Anticancer activity against human HCC2998 cells after 48 hrs by sulforhodamine B assay; how it was run: as §2
HCT-116 = test: Anticancer activity against human HCT116 cells after 48 hrs by sulforhodamine B assay; how it was run: as §2
HCT-15 = test: Anticancer activity against human HCT15 cells after 48 hrs by sulforhodamine B assay; how it was run: as §2
HT-29 = test: Anticancer activity against human HT-29 cells after 48 hrs by sulforhodamine B assay; how it was run: as §2
KM12 = test: Anticancer activity against human KM12 cells after 48 hrs by sulforhodamine B assay; how it was run: as §2
SW-620 = test: Anticancer activity against human SW620 cells after 48 hrs by sulforhodamine B assay; how it was run: as §4
SF-268 [5] = test: Anticancer activity against human SF268 cells after 48 hrs by sulforhodamine B assay; how it was run: as §2
SF-295 = test: Anticancer activity against human SF295 cells after 48 hrs by sulforhodamine B assay; how it was run: as §2
SF-539 = test: Anticancer activity against human SF539 cells after 48 hrs by sulforhodamine B assay; how it was run: as §2
SNB-19 = test: Anticancer activity against human SNB19 cells after 48 hrs by sulforhodamine B assay; how it was run: as §4
SNB-75 = test: Anticancer activity against human SNB75 cells after 48 hrs by sulforhodamine B assay; how it was run: as §4
U-251 = test: Anticancer activity against human U251 cells after 48 hrs by sulforhodamine B assay; how it was run: as §4
LOX IMVI = test: Anticancer activity against human LOXIMVI cells after 48 hrs by sulforhodamine B assay; how it was run: as §2
Malme-3M = test: Anticancer activity against human MALME-3M cells after 48 hrs by sulforhodamine B assay; how it was run: as §2
M14 = test: Anticancer activity against human M14 cells after 48 hrs by sulforhodamine B assay; how it was run: as §2
SK-MEL-2 = test: Anticancer activity against human SK-MEL-2 cells after 48 hrs by sulforhodamine B assay; how it was run: as §2
SK-MEL-28 = test: Anticancer activity against human SK-MEL-28 cells after 48 hrs by sulforhodamine B assay; how it was run: as §2
SK-MEL-5 = test: Anticancer activity against human SK-MEL-5 cells after 48 hrs by sulforhodamine B assay; how it was run: as §2
UACC-257 = test: Anticancer activity against human UACC257 cells after 48 hrs by sulforhodamine B assay; how it was run: as §4
UACC-62 = test: Anticancer activity against human UACC62 cells after 48 hrs by sulforhodamine B assay; how it was run: as §4
IGROV-1 = test: Anticancer activity against human IGROV1 cells after 48 hrs by sulforhodamine B assay; how it was run: as §2
OVCAR-3 = test: Anticancer activity against human OVCAR-3 cells after 48 hrs by sulforhodamine B assay; how it was run: as §2
OVCAR-4 = test: Anticancer activity against human OVCAR4 cells after 48 hrs by sulforhodamine B assay; how it was run: as §2
OVCAR-5 = test: Anticancer activity against human OVCAR5 cells after 48 hrs by sulforhodamine B assay; how it was run: as §2
OVCAR-8 = test: Anticancer activity against human OVCAR8 cells after 48 hrs by sulforhodamine B assay; how it was run: as §2
SK-OV-3 = test: Anticancer activity against human SKOV3 cells after 48 hrs by sulforhodamine B assay; how it was run: as §2
786-0 = test: Anticancer activity against human 786-0 cells after 48 hrs by sulforhodamine B assay; how it was run: as §2
A498 = test: Anticancer activity against human A498 cells after 48 hrs by sulforhodamine B assay; how it was run: as §2
ACHN = test: Anticancer activity against human ACHN cells after 48 hrs by sulforhodamine B assay; how it was run: as §2
CAKI-1 = test: Anticancer activity against human Caki1 cells after 48 hrs by sulforhodamine B assay; how it was run: as §2
RXF 393 = test: Anticancer activity against human RXF393 cells after 48 hrs by sulforhodamine B assay; how it was run: as §2
SN12C = test: Anticancer activity against human SN12C cells after 48 hrs by sulforhodamine B assay; how it was run: as §4
TK-10 = test: Anticancer activity against human TK10 cells after 48 hrs by sulforhodamine B assay; how it was run: as §4
UO-31 = test: Anticancer activity against human UO31 cells after 48 hrs by sulforhodamine B assay; how it was run: as §4
PC-3 = test: Anticancer activity against human PC3 cells after 48 hrs by sulforhodamine B assay; how it was run: as §2
DU-145 = test: Anticancer activity against human DU145 cells after 48 hrs by sulforhodamine B assay; how it was run: as §2
MCF7 [6] = test: Anticancer activity against human MCF7 cells after 48 hrs by sulforhodamine B assay; how it was run: as §2
NCI/ADR-RES = test: Anticancer activity against human NCI/ADR-RES cells after 48 hrs by sulforhodamine B assay; how it was run: as §2
MDA-MB-231 = test: Anticancer activity against human MDA-MB-231 cells after 48 hrs by sulforhodamine B assay; how it was run: as §2
Hs-578T = test: Anticancer activity against human Hs 578T cells after 48 hrs by sulforhodamine B assay; how it was run: as §2
MDA-MB-435 = test: Anticancer activity against human MDA-MB-435 cells after 48 hrs by sulforhodamine B assay; how it was run: as §2
MDA-N = test: Anticancer activity against human MDA-N cells after 48 hrs by sulforhodamine B assay; how it was run: as §2
BT-549 = test: Anticancer activity against human BT549 cells after 48 hrs by sulforhodamine B assay; how it was run: as §2
T47D = test: Anticancer activity against human T47D cells after 48 hrs by sulforhodamine B assay; how it was run: as §4

CC(NC(=O)Nc1nccs1)(C(F)(F)F)C(F)(F)F
74%: growth at 100 µM (SF-268 [3])
49%: growth at 100 µM (NCI-H460 [1])
59%: growth at 100 µM (MCF7 [2])

FC(F)(F)C(=Cc1nc2ccccc2s1)C(F)(F)F
inactive: logGI50 (CCRF-CEM) | logGI50 (HL-60(TB)) | logGI50 (K562) | logGI50 (MOLT-4) | logGI50 (RPMI8266) | logGI50 (SR) | logGI50 (A549) | logGI50 (EKVX) | logGI50 (HOP-62) | logGI50 (HOP-92) | logGI50 (NCI-H226) | logGI50 (NCI-H322M) | logGI50 (NCI-H460 [4]) | logGI50 (NCI-H522) | logGI50 (NCI-H23) | logGI50 (COLO 205) | logGI50 (HCC 2998) | logGI50 (HCT-116) | logGI50 (HCT-15) | logGI50 (HT-29) | logGI50 (KM12) | logGI50 (SW-620) | logGI50 (SF-268 [5]) | logGI50 (SF-295) | logGI50 (SF-539) | logGI50 (SNB-19) | logGI50 (SNB-75) | logGI50 (U-251) | logGI50 (LOX IMVI) | logGI50 (Malme-3M) | logGI50 (M14) | logGI50 (SK-MEL-2) | logGI50 (SK-MEL-28) | logGI50 (SK-MEL-5) | logGI50 (UACC-257) | logGI50 (UACC-62) | logGI50 (IGROV-1) | logGI50 (OVCAR-3) | logGI50 (OVCAR-4) | logGI50 (OVCAR-5) | logGI50 (OVCAR-8) | logGI50 (SK-OV-3) | logGI50 (786-0) | logGI50 (A498) | logGI50 (ACHN) | logGI50 (CAKI-1) | logGI50 (RXF 393) | logGI50 (SN12C) | logGI50 (TK-10) | logGI50 (UO-31) | logGI50 (PC-3) | logGI50 (DU-145) | logGI50 (MCF7 [6]) | logGI50 (NCI/ADR-RES) | logGI50 (MDA-MB-231) | logGI50 (Hs-578T) | logGI50 (MDA-MB-435) | logGI50 (MDA-N) | logGI50 (BT-549) | logGI50 (T47D)
